Drawing on ChEMBL document CHEMBL1148810, “Design, synthesis, and preliminary pharmacological evaluation of new quinoline derivatives as nicotinic ligands” (J Med Chem, 2007), this text covers Ki and Activity for seven compounds.

Active and inactive are the calls of the source.

For test [1], the target named is Neuronal acetylcholine receptor subunit alpha-7 (Rattus norvegicus, UniProt Q05941). Nature of the test: Displacement of [3H]alpha-bungarotoxin from alpha-7 nAChR in rat cerebral cortex. The test is classed as tissue-based.
Sequence of Neuronal acetylcholine receptor subunit alpha-7 (Q05941 whole entry): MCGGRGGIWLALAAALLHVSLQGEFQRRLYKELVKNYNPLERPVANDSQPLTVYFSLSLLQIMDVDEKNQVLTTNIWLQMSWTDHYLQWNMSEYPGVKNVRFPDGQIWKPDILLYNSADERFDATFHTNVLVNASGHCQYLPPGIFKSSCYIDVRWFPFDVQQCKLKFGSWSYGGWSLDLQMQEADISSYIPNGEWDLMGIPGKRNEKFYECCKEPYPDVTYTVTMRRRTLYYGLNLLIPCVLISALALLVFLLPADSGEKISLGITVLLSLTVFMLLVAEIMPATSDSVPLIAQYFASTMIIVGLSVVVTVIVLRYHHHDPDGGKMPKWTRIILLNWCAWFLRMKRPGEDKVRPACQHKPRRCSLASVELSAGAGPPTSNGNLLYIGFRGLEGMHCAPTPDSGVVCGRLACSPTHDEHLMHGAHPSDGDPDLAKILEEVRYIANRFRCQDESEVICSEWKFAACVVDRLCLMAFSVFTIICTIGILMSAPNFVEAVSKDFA
Test [2] deals with T1, Neuronal acetylcholine receptor; alpha4/beta2 (Rattus norvegicus, UniProt P09483+P12390). Nature of the test: Displacement of [3H]epibatidine from alpha-4-beta-2 nAChR in rat cerebral cortex. The format is tissue-based. The method, boiled down:
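Rat cerebral cortex was used in competition binding against [³H]-epibatidine, with amines tested as oxalate salts. Ki values were derived, and subtype selectivity was taken from comparison with Ki values obtained on the same tissue.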

For test [3], the target named is T1, Neuronal acetylcholine receptor; alpha4/beta2. Nature of the test: Displacement of [3H]cytisine from alpha-4-beta-2 nAChR in rat cerebral cortex. The format is tissue-based. In a few lines: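 Rat cerebral cortex membranes labelled with [³H]-cytisine, which marks α4β2* receptors. Compounds were tested for displacement up to 10 µM, with amines used as oxalate salts. Ki values were determined.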

Another test concerns Mus musculus. Nature of the test: Analgesic activity in mouse at 5 mg/kg, ip by hot plate test […]. The test is classed as functional, organism-based. Set-up: dose 5 mg/kg. In a few lines: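 Mice were placed on a stainless steel surface held at 52.5 ± 0.1 °C, and dosing was i.p. at 5 mg/kg. Paw-licking latency (s) was timed by stopwatch before and 15, 30, 45 and 60 min after dosing. Mice with pretest scores below 12 or above 18 s were excluded, and the cutoff was 45 s. Ten mice per group; mean ± SEM.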

T1 sequence (P09483 whole entry): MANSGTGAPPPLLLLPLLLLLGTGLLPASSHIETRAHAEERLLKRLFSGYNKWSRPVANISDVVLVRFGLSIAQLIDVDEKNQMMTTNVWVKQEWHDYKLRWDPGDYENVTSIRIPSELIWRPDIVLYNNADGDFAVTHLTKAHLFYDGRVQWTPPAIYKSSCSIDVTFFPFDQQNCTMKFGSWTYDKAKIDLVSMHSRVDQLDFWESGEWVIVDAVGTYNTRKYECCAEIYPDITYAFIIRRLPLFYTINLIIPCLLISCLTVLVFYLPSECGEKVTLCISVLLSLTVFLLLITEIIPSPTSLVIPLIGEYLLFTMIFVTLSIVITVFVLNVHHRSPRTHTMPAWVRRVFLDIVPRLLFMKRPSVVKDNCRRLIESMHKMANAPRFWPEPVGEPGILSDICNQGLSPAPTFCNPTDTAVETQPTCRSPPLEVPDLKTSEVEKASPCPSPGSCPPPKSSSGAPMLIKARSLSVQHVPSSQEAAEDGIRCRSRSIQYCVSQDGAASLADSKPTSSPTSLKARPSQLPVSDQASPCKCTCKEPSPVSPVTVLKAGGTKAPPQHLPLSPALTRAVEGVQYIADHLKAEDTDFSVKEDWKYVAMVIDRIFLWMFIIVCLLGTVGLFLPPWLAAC
T1 sequence (P12390 whole entry): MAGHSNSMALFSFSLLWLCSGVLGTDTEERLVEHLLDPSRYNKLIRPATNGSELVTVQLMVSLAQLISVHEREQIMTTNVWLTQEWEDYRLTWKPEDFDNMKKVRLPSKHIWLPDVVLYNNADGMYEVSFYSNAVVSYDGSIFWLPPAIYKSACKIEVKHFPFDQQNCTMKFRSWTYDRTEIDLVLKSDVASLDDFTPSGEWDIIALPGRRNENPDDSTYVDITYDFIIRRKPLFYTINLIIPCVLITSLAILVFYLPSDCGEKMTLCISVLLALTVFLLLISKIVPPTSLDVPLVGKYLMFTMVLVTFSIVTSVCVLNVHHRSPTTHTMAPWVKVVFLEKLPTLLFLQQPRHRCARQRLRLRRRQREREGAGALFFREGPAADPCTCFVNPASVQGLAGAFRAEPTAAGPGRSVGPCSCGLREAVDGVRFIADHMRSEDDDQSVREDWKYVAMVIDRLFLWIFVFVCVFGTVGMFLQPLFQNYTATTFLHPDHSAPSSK

In the case of `CN1CCC[C@H]1c1ccc2ncccc2c1`, the Ki in test [1] came out at 42000 nM; in test [2], 124 nM; in test [3], 90 nM.

Take `C[N+]1(C)CCC[C@@H]1c1ccc2ncccc2c1`: the Ki in test [1] came out at 90 nM; in test [2] it was 1400 nM; in test [3] it was 220 nM.

Regarding `C[N+](C)(C)CCC#Cc1ccc2ncccc2c1`, the values for the Ki in test [1] and in test [2] were 142 nM and 6800 nM, respectively.

Take `C[N+]1(C)CCCC1c1ccc2ncccc2c1` (racemic): in the test on Mus musculus, the Activity result is “Dose-dependent effect”. Moreover, the inhibition constant (Ki) in test [3] came out at 45 nM.

`CN1CCC[C@@H]1c1ccc2ncccc2c1`: the Ki came out at 8100 nM in test [1], 2100 nM in test [2] and 1950 nM in test [3].

With `CN1CCCC1c1ccc2ncccc2c1` (racemic), in the test with Mus musculus, the Activity result is “Dose-dependent effect”. Further, the Ki in test [3] stood at 132 nM.

With `C[N+]1(C)CCC[C@H]1c1ccc2ncccc2c1`, the Ki in test [1] was 1570 nM; in test [2] it was 42 nM; in test [3] it was 16 nM. For the same compound, the outcome in the test on Mus musculus was Active.
